Legend:
[1] = test system: MCF7; experiment: Antitumor activity against human MCF7 cells after 6 days by SRB assay; assay type: functional; parameters: concentration or dose not given beside the values
Summary of the method: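 MCF7 breast cancer cells were grown in RPMI 1640 with 10% FBS and antibiotic-antimycotic at 37 °C under 5% CO2. They were seeded at 50,000 cells/mL and exposed to inhibitor for six days. Cells were fixed with ice-cold TCA for 1 h, stained with SRB for 30 min at RT, washed with 1% acetic acid and solubilized in 10 mM Tris. A515 was read. […].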

[2] = test system: SNU-638; experiment: Cytotoxicity against human SNU638 cells after 6 days by SRB assay; assay type: functional, cell-based; settings: SNU-638, 144 h
Summary of the method: (§1)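 Cells were plated at 50,000 cells/mL in a humidified 5% CO2 atmosphere at 37 °C and incubated with inhibitors for six days. They were then fixed 1 h in cold TCA, stained 30 min at RT with SRB, washed with 1% acetic acid and solubilized in 10 mM Tris before reading at 515 nm. Means of four duplicate samples were expressed relative to solvent control, with IC50 from nonlinear regression.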

[3] = test system: K562; experiment: Cytotoxicity against human K562 cells after 6 days by SRB assay; assay type: functional, cell-based; settings: K562, 144 h; summary of the method: as §1
[4] = test system: HCT-116; experiment: Cytotoxicity against human HCT116 cells after 6 days by SRB assay; assay type: functional, cell-based; settings: HCT-116, 144 h; summary of the method: as §1
[5] = test system: HT-1080; experiment: Cytotoxicity against human HT1080 cells after 6 days by SRB assay; assay type: functional, cell-based; settings: HT-1080, 144 h; summary of the method: as §1
[6] = biological target: Nicotinamide phosphoribosyltransferase (Homo sapiens, UniProt P43490); experiment: Inhibition of human NAmPRTase by HPLC analysis
[7] = test system: A549; experiment: Cytotoxicity against human A549 cells after 6 days by SRB assay; assay type: functional, cell-based; settings: A549, 144 h; summary of the method: as §1
[8] = test system: MCF7; experiment: Antitumor activity against human MCF7 cells at 10 uM after 6 days by SRB assay; assay type: functional, cell-based; settings: MCF7, 144 h
Summary of the method: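 MCF7 cells were cultured in RPMI 1640 with 10% FBS at 37 °C and 5% CO2, plated at 50,000 cells/mL, and given a fixed 10 µM compound for six days. Viability was read by SRB staining after TCA fixation, Tris solubilization and absorbance at 515 nm. […], as means of three experiments with standard deviations.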

Sequence of Nicotinamide phosphoribosyltransferase (P43490 whole entry): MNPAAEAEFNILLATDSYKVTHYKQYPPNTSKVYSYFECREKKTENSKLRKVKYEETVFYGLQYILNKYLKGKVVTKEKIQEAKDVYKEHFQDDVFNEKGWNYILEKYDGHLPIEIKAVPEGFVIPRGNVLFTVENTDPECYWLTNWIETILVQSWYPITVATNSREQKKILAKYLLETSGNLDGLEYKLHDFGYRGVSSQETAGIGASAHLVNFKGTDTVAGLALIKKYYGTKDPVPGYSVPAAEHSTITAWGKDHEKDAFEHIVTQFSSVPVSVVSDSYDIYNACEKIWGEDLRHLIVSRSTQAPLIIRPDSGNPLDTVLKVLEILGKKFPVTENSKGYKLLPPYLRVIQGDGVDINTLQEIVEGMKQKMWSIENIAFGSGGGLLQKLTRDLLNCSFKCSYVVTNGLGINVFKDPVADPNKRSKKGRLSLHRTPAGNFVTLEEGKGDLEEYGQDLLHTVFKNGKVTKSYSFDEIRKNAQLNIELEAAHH

O=C(/C=C/c1cncnc1)NCCCCC1CCN(C(=O)c2ccccc2)CC1
Cell survival (% of control) [1]: 86.8%

Nc1ncc(/C=C/C(=O)NCCCCC2CCN(C(=O)c3ccccc3)CC2)cn1
Cell survival (% of control) [1]: 103.4%

O=C(/C=C/c1ccc[nH]1)NCCCCC1CCN(C(=O)c2ccccc2)CC1
IC50 [2]: 1700 nM | Cell survival (% of control) [1]: 4.5% | IC50 [3]: 1400 nM | IC50 [4]: 300 nM | IC50 [5]: 3200 nM | IC50 [6]: 20300 nM | IC50 [7]: 4860 nM | IC50 [8]: 1290 nM

O=C(/C=C/c1cn[nH]c1)NCCCCC1CCN(C(=O)c2ccccc2)CC1
Cell survival (% of control) [1]: 101.7%

O=C(/C=C/c1c[nH]cn1)NCCCCC1CCN(C(=O)c2ccccc2)CC1
Cell survival (% of control) [1]: 102.9%

O=C(/C=C/c1c[nH]c2ccccc12)NCCCCC1CCN(C(=O)c2ccccc2)CC1
Cell survival (% of control) [1]: 103.3%

O=C(/C=C/c1ccccc1[N+](=O)[O-])NCCCCC1CCN(C(=O)c2ccccc2)CC1
Cell survival (% of control) [1]: 102.7%

O=C(/C=C/c1cccc([N+](=O)[O-])c1)NCCCCC1CCN(C(=O)c2ccccc2)CC1
Cell survival (% of control) [1]: 103.1%

O=C(/C=C/c1cccn1CCC(CO)CO)NCCCCC1CCN(C(=O)c2ccccc2)CC1
Cell survival (% of control) [1]: 105%

O=C(/C=C/c1cnn(CCC(CO)CO)c1)NCCCCC1CCN(C(=O)c2ccccc2)CC1
Cell survival (% of control) [1]: 106.6%

O=C(/C=C/c1cn(CCC(CO)CO)cn1)NCCCCC1CCN(C(=O)c2ccccc2)CC1
Cell survival (% of control) [1]: 104.3%

O=C(/C=C/c1cn(CCC(CO)CO)c2ccccc12)NCCCCC1CCN(C(=O)c2ccccc2)CC1
Cell survival (% of control) [1]: 104.9%

Cn1cccc1/C=C/C(=O)NCCCCC1CCN(C(=O)c2ccccc2)CC1
Cell survival (% of control) [1]: 103.6%

Nc1ccccc1/C=C/C(=O)NCCCCC1CCN(C(=O)c2ccccc2)CC1
Cell survival (% of control) [1]: 106.3%

Nc1cccc(/C=C/C(=O)NCCCCC2CCN(C(=O)c3ccccc3)CC2)c1
Cell survival (% of control) [1]: 103.9%

O=C(/C=C/c1cccnc1)NCCCCC1CCN(C(=O)c2ccccc2)CC1 [DAPORINAD]
IC50 [2]: < 160 nM | Cell survival (% of control) [1]: 5.6% | IC50 [3]: > 20000 nM | IC50 [4]: < 160 nM | IC50 [5]: < 160 nM | IC50 [7]: < 160 nM | IC50 [8]: 680 nM

Cc1c2ccncc2c(C)c2c1[nH]c1ccccc12 [ELLIPTECINE]
IC50 [2]: 1640 nM | IC50 [3]: 380 nM | IC50 [4]: 410 nM | IC50 [5]: 210 nM | IC50 [7]: 470 nM

Reference: ChEMBL document CHEMBL1759927, “Design, synthesis and X-ray crystallographic study of NAmPRTase inhibitors as anti-cancer agents” (Eur J Med Chem, 2011)
